Measurements from different studies.
Target: Serine/threonine-protein kinase ULK3 (ULK3, Homo sapiens, UniProt Q6PHR2)
Sequence (Q6PHR2 1-472, as in one of the studies): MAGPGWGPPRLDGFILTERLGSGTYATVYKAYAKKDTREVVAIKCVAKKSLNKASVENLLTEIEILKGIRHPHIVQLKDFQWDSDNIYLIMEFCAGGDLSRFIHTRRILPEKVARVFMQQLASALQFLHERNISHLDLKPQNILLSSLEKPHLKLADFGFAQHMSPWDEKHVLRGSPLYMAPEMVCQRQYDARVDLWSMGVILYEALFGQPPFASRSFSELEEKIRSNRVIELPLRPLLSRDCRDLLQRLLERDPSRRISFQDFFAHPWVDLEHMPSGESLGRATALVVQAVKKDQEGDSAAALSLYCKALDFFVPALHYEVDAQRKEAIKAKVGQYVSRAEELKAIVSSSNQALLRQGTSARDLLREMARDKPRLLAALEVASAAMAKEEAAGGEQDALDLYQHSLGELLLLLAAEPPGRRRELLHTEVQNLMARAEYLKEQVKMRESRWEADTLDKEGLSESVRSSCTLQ

COc1ncc2cc3ccccc3nc2c1C#N — remaining binding (cell-free assay; competition with immobilised ligand; 5 µM): 91%
CN(CCCC(F)(F)F)c1nccc(-c2cnn3ncccc23)n1 — remaining binding (binding; 1 µM): 94%
O=C(NCc1ncc(C(F)(F)F)cc1Cl)c1ccc2c(c1)C1(CCS(=O)(=O)CC1)[C@@H](C1CC1)N2S(=O)(=O)c1ccc(F)cc1 — remaining binding (cell-free assay; competition with immobilised ligand; 1 µM): 69%
N[C@@H]1CCN(c2nccc(-c3cnn4ncccc34)n2)C1 — remaining binding (binding; 1 µM): 100%
O=C(Nc1cccnn1)N1CC(C/C=C/c2cncc(Oc3ccc(C(F)(F)F)cn3)n2)C1 — remaining binding (cell-free assay; competition with immobilised ligand; 1 µM): 82%
F[C@@H]1CCN(c2nccc(-c3cnn4ncccc34)n2)C1 — remaining binding (binding; 1 µM): 100%
O=C(c1ccc(Nc2nccc(-c3cc4ccccc4s3)n2)cc1)N1CCC(N2CCCC2)CC1 — remaining binding (binding; competition with immobilised ligand; 1 µM): 0.4%
Cn1nc(C(=O)NCc2ccc(C(=O)O)cc2)cc1-c1ccc2[nH]ccc2c1 — remaining binding (cell-free assay; competition with immobilised ligand; 0.1 µM): 99%
COc1cnc(Nc2cccc(S(N)(=O)=O)c2)nc1N1CCN(c2ccccc2)CC1 — remaining binding (binding; competition with immobilised ligand; 1 µM): 79%
O=C(O)[C@H]1[C@H](Cn2nnc3ccccc3c2=O)CC[C@@H]1C(=O)c1ccc(OCCC2CCOCC2)cc1 — remaining binding (cell-free assay; competition with immobilised ligand; 1 µM): 85%
O=C(NCCCN1CCOCC1)c1ccc(Nc2ncc(Cl)c(-c3ccc(Cl)s3)n2)cc1 — remaining binding (binding; competition with immobilised ligand; 1 µM): 6.5%
CN(C)c1nccc(-c2cnc3ncccn23)n1 — remaining binding (binding; 1 µM): 75%
Cc1cc(-c2cc(C(F)(F)F)ccc2O[C@H]2C[C@@]2(CNS(=O)(=O)c2ccc([N+](=O)[O-])cc2)c2ccc(F)cc2F)[nH]n1 — remaining binding (cell-free assay; competition with immobilised ligand; 0.3 µM): 9.8%
C[C@H](c1ccc(F)cc1)N(Cc1cccc(C(=O)O)c1)C(=O)c1cnc2ccccc2c1 — remaining binding (cell-free assay; competition with immobilised ligand; 1 µM): 82%
FC(F)(F)Oc1cccc(-c2cnc3ccc(-c4ccncc4)nn23)c1 — remaining binding (binding; competition with immobilised ligand; 5 µM): 45%
O=C(Nc1c[nH]nc1C(=O)NC1CCNCC1)c1cc(F)cc(F)c1 — remaining binding (binding; competition with immobilised ligand; 1 µM): 100%
CN(C)c1ncc(F)c(-c2cnn3ncccc23)n1 — remaining binding (binding; 1 µM): 72%
CNC(=O)[C@@H]1CC[C@@H](n2c(-c3ccc4cnccc4c3)nc3ccc(C(=O)NCc4cccc(C(N)=O)c4)cc32)C1 — remaining binding (binding; competition with immobilised ligand; 1 µM): 88%
CNC(=O)Nc1ccc2c(c1)[C@@]1(CC2)OC(=O)N(CC(=O)N(Cc2ccc(F)cc2)[C@@H](C)C(F)(F)F)C1=O — remaining binding (cell-free assay; competition with immobilised ligand; 1 µM): 55%
O=C(NCCCN1CCOCC1)c1ccc(Nc2nccc(-c3cc4ccccc4s3)n2)cc1 — remaining binding (binding; competition with immobilised ligand; 1 µM): 3.2%
